Values belong to the compound of their own block, whether it stands above or below them.
Tests used:
HT-29 = experiment: Cytotoxicity against human HT-29 cells assessed as reduction in cell viability measured after 72 hrs by SRB assay; format: functional, cell-based; conditions: HT-29, 72 h
A2780 = experiment: Cytotoxicity against human A2780 cells assessed as reduction in cell viability measured after 72 hrs by SRB assay; format: functional, cell-based; conditions: A2780, 72 h
HEK293 = experiment: Cytotoxicity against human HEK293 cells assessed as reduction in cell viability measured after 72 hrs by SRB assay; format: ADME, cell-based; conditions: HEK293, 72 h
A-375 = experiment: Cytotoxicity against human A-375 cells assessed as reduction in cell viability measured after 72 hrs by SRB assay; format: functional, cell-based; conditions: A-375, 72 h
FaDu = experiment: Cytotoxicity against human FaDu cells assessed as reduction in cell viability measured after 72 hrs by SRB assay; format: functional, cell-based
MCF7 = experiment: Cytotoxicity against human MCF7 cells assessed as reduction in cell viability measured after 72 hrs by SRB assay; format: functional, cell-based; conditions: MCF7, 72 h
NIH3T3 = experiment: Cytotoxicity against mouse NIH3T3 cells assessed as reduction in cell viability measured after 72 hrs by SRB assay; format: cell-based; conditions: NIH3T3, 72 h
Procedure, shortened: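 Sulforhodamine B assay on human tumour lines A375 (epithelial melanoma), HT29 (colorectal adenocarcinoma), MCF-7 (breast adenocarcinoma), A2780 (ovarian carcinoma) and FaDu (squamous cell carcinoma). Non-malignant NIH 3T3 (mouse fibroblasts) and HEK293 (human embryonic kidney) cells were also tested. EC50 values are given as mean ± standard mean error.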

[1] = Drug uptake in endoplasmic reticulum of human A-375 cells at 5.4 uM measured after 12 hrs by ER-tracker based fluorescence imaging analysis; format: ADME, subcellular; conditions: a-375, 12 h
Procedure, shortened: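 Living A375 cells were incubated with compound for 12 h, co-stained with ER-Tracker, and imaged by fluorescence microscopy. Compound, tracker and merged channels were compared for localisation in the endoplasmic reticulum.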

[2] = Drug uptake in Mitochondria of human A-375 cells at 5.4 uM measured after 12 hrs by Mito-tracker based fluorescence imaging analysis; format: ADME; conditions: a-375, 12 h

Structure (SMILES): C=C(C)[C@@H]1CC[C@]2(C(=O)N3CCN(C(=O)C4=C(C)C=C(C)N5C[N+](CCCCCCCCCCCC)(CCCCCCCCCCCC)N=C45)CC3)CC[C@]3(C)[C@H](CC[C@@H]4[C@@]5(C)CC[C@H](OC(C)=O)C(C)(C)[C@@H]5CC[C@]43C)[C@@H]12
- EC50 (HT-29): 24.9 µM
- EC50 (A2780): 11 µM
- EC50 (HEK293): 13.3 µM
- EC50 (A-375): 16.8 µM
- EC50 (FaDu): 10.7 µM
- EC50 (MCF7): 15.7 µM
- EC50 (NIH3T3): > 30 µM

- Drug uptake [1]: Active
- Drug uptake [2]: Not Active
Structure (SMILES): C=C(C)[C@@H]1CC[C@]2(C(=O)N3CCN(C(=O)C4=C(C)C=C(C)N5C[N+](CCCCCC)(CCCCCC)N=C45)CC3)CC[C@]3(C)[C@H](CC[C@@H]4[C@@]5(C)CC[C@H](OC(C)=O)C(C)(C)[C@@H]5CC[C@]43C)[C@@H]12.[Cl-]
- EC50 (HT-29): 7.5 µM
- EC50 (A2780): 4.6 µM
- EC50 (HEK293): 3 µM
- EC50 (A-375): 5.4 µM
- EC50 (FaDu): 6 µM
- EC50 (MCF7): 4.9 µM
- EC50 (NIH3T3): 6.6 µM

Reference: ChEMBL document CHEMBL4732060, “Cytotoxic triterpenoid-safirinium conjugates target the endoplasmic reticulum” (Eur J Med Chem, 2021)
